These results are taken from ChEMBL document CHEMBL5653631, “A Potent and Selective ULK1 Inhibitor Suppresses Autophagy and Sensitizes Cancer Cells to Nutrient Stress” (iScience, 2018).

For experiment [1], the target named is T1, Serine/threonine-protein kinase TAO2 (Homo sapiens) (UniProt Q9UL54).
T1 sequence (whole entry): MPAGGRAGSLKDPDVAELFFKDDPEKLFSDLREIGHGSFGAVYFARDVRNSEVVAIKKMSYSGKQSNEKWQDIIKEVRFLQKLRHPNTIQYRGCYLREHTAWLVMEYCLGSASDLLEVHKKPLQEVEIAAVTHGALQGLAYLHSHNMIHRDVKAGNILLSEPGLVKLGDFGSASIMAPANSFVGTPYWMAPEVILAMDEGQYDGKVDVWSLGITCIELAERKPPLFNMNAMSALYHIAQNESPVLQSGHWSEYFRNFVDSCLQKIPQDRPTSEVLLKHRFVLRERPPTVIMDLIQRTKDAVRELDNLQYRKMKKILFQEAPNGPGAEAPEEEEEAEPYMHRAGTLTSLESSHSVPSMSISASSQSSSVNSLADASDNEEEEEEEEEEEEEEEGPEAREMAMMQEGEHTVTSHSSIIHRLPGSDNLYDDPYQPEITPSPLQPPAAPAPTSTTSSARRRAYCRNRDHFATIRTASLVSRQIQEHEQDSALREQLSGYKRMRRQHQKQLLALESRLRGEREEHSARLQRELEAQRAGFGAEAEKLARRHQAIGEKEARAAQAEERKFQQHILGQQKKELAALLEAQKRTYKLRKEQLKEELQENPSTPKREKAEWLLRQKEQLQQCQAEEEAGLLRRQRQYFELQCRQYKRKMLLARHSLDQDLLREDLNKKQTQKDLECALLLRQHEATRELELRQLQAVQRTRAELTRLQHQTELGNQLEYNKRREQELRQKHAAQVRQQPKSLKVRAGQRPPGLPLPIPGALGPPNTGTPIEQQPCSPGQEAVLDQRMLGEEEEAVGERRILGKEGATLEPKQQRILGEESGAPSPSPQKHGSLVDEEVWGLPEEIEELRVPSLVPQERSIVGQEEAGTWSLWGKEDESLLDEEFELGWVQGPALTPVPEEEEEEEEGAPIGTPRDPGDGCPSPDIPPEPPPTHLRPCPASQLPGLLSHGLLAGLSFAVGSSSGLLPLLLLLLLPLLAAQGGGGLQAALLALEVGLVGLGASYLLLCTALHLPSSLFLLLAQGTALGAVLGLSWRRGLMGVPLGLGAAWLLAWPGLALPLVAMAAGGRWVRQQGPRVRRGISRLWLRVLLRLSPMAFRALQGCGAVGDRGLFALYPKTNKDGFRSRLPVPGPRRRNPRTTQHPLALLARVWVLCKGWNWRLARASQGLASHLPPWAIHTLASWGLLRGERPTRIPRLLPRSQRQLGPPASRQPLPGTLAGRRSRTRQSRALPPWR
The experiment in a line: Inhibition of human recombinant TAO2 at 40 nM in presence of ATP by radiometric assay relative to control.

Experiment [2] deals with T2, cGMP-dependent protein kinase 1 (Homo sapiens) (UniProt Q13976).
T2 sequence (whole entry): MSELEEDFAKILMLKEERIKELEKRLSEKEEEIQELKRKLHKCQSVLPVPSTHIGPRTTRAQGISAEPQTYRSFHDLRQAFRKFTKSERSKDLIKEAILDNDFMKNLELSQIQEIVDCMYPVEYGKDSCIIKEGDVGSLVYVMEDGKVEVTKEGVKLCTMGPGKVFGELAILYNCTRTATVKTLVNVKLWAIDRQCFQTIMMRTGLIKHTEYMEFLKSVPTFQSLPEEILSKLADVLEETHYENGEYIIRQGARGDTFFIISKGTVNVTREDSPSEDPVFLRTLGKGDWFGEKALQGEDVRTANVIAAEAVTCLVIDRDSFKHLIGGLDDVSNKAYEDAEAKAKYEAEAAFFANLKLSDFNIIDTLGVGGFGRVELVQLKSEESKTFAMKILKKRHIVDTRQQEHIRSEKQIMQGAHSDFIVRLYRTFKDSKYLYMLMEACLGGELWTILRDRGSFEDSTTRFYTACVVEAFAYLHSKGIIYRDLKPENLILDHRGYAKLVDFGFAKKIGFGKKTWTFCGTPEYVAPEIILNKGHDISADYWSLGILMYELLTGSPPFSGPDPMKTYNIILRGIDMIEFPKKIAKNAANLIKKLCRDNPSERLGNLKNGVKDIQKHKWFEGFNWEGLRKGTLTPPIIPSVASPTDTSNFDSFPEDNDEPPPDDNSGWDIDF
The experiment in a line: Inhibition of human recombinant PKG1 at 40 nM related to control ULK1.

In experiment [3] the target is 5'-AMP-activated protein kinase catalytic subunit alpha-2 (Homo sapiens) (UniProt P54646). The experiment in a line: Inhibition of human recombinant AMPKa2 at 500 nM in presence of ATP by radiometric assay relative to control. The procedure, abridged:
(§1)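 Panel of 327 recombinant human kinases, each assayed in vitro by radiometric activity assay in duplicate at a single inhibitor concentration per compound, chosen with reference to its ULK1 inhibition. Activity remaining was expressed as percent of vehicle control, and percent inhibition was calculated as 100 minus percent activity remaining.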

For experiment [4], the target named is SRSF protein kinase 3 (Homo sapiens) (UniProt Q9UPE1). The experiment in a line: Inhibition of human recombinant MSSK1 at 500 nM in presence of ATP by radiometric assay relative to control.
SRSF protein kinase 3 (Homo sapiens), sequence (Q9UPE1 whole entry): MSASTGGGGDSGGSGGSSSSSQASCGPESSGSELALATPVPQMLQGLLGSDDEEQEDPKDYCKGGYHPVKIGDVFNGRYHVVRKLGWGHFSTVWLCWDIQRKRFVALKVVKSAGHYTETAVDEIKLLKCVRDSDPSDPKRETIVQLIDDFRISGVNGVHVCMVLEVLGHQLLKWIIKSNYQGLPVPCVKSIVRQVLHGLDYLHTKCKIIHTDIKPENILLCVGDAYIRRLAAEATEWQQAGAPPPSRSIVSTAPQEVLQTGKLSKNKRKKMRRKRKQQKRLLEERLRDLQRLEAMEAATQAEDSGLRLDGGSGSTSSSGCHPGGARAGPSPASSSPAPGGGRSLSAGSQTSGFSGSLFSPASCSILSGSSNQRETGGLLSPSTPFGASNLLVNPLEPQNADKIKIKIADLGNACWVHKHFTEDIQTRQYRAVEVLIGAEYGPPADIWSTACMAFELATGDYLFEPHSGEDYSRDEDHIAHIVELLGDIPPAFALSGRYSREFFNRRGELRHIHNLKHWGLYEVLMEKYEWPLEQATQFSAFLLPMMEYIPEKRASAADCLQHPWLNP
The target in experiment [5] is cAMP-dependent protein kinase catalytic subunit alpha (Homo sapiens) (UniProt P17612). The experiment in a line: Inhibition of human recombinant PKACalpha at 500 nM in presence of ATP by radiometric assay relative to control.
Experiment [6] has the same target. Put plainly: Inhibition of human recombinant PKACalpha at 500 nM related to control ULK1.
Experiment [7] addresses T3, Testis-specific serine/threonine-protein kinase 3 (Homo sapiens) (UniProt Q96PN8).
T3 sequence (whole entry): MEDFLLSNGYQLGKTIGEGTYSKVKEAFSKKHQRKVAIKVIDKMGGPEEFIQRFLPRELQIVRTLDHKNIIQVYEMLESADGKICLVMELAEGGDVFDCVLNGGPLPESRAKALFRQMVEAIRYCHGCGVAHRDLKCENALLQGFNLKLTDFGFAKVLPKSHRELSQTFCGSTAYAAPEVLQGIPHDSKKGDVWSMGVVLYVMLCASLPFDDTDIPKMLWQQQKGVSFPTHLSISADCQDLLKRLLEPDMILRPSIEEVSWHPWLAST
The experiment in a line: Inhibition of human recombinant TSSK3 at 500 nM related to control ULK1.

Experiment [8] has as its target Serine-protein kinase ATM (Homo sapiens) (UniProt Q13315). Put plainly: Inhibition of human recombinant ATM at 15 nM related to control ULK1. The procedure, abridged:
as §1

The target of experiment [9] is Serine/threonine-protein kinase N1 (Homo sapiens) (UniProt Q16512). Put plainly: Inhibition of human recombinant PKN1 at 15 nM related to control ULK1.
Serine/threonine-protein kinase N1 (Homo sapiens), sequence (Q16512 2-942 limits assumed): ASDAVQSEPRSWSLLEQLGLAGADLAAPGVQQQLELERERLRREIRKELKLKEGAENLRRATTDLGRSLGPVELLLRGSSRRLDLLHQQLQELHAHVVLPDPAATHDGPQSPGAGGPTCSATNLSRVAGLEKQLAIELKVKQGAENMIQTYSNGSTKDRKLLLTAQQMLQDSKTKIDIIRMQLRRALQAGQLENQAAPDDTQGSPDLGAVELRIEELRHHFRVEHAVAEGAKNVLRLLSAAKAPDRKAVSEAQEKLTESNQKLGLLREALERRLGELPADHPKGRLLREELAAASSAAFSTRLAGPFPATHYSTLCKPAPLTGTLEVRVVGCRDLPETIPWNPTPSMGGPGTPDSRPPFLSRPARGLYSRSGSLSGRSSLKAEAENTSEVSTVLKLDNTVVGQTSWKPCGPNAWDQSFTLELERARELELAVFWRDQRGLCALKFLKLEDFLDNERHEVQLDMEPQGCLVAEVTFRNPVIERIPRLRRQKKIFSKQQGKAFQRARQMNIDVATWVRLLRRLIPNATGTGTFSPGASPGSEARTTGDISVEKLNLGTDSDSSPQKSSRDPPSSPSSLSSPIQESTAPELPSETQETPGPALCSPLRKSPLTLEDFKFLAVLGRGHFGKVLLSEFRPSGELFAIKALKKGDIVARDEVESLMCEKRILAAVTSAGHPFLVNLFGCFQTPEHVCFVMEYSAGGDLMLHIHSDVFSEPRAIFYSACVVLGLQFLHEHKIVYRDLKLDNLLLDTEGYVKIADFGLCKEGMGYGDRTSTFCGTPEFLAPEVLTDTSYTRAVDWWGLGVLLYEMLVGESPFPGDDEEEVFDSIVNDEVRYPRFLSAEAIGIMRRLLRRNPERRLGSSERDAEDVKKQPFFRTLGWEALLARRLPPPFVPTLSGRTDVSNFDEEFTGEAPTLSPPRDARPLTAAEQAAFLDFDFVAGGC
Experiment [10] has as its target Rho-associated protein kinase 1 (Homo sapiens) (UniProt Q13464). Put plainly: Inhibition of human recombinant ROCK1 at 15 nM related to control ULK1.

Rho-associated protein kinase 1 (Homo sapiens), sequence (Q13464 2-1354 limits assumed): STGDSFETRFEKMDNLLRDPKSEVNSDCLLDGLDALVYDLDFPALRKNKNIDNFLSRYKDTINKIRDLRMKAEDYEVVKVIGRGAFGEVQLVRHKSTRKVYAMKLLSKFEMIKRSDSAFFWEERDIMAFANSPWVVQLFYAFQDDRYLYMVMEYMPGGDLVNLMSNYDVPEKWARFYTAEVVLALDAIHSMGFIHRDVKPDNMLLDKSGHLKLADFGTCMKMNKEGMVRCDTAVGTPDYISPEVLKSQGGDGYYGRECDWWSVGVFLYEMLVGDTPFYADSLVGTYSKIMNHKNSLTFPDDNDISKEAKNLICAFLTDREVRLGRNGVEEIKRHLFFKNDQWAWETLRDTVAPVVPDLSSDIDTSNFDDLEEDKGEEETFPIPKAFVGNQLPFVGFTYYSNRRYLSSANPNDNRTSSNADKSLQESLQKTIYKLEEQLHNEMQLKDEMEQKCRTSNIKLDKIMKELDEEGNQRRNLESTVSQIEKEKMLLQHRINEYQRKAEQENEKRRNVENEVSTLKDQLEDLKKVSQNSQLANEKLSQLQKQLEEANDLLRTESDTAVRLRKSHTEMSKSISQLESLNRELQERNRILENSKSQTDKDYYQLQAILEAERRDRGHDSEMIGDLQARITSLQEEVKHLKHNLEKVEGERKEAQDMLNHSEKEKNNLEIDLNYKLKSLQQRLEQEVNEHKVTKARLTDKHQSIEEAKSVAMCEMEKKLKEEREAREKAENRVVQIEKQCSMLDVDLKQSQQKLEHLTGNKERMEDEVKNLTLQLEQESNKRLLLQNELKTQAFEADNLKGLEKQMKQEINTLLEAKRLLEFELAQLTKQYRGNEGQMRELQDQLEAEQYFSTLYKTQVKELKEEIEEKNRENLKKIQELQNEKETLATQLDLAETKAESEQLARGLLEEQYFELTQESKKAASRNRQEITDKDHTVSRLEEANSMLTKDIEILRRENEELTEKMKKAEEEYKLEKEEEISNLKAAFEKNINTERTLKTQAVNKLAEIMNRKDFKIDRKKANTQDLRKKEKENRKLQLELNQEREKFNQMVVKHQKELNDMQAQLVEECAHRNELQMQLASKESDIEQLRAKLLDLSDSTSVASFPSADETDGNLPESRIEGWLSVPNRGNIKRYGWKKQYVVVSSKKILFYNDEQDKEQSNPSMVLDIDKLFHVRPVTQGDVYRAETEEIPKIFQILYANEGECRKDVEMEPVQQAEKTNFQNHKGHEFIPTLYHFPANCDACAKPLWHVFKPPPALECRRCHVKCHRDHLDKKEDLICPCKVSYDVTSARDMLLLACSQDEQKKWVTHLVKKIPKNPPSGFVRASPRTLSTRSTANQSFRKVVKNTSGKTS
5'-AMP-activated protein kinase catalytic subunit alpha-2 (Homo sapiens), sequence (P54646 whole entry, looked up): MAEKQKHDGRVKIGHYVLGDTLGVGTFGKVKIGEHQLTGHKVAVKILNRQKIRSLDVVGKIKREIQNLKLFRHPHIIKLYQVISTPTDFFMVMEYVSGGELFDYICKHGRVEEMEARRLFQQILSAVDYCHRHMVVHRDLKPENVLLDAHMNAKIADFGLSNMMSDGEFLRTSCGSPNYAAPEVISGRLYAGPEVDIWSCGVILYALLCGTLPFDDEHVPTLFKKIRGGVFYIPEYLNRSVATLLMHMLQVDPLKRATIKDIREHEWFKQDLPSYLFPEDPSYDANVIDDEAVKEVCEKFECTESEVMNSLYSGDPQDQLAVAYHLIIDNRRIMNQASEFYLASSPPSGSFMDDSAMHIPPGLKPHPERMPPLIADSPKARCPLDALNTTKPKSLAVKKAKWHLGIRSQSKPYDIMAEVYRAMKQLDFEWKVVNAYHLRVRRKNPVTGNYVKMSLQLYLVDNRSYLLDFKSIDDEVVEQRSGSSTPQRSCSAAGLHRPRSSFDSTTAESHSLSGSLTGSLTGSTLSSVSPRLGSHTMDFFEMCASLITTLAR

The inhibition is the relative decrease from the control value, in per cent. As for `O=C(N[C@@H](C1CC1)C(F)(F)F)c1cc(-c2cnn3cc(-c4ccc(F)cc4)cnc23)cs1`, the inhibition in experiment [1] was 3%. Further, the fold change (FC) in experiment [2] is 0.08.
On to `CNC(=O)c1ccccc1Oc1nc(Nc2cc(OC)c(OC)c(OC)c2)ncc1Br`, for which the figures for the inhibition in experiment [3], in experiment [4] and in [5] were 57%, 15% and 0%, respectively. The fold change (FC) in [6] and in [7] was 0 throughout.
As for `CC(C)[C@H](NC(=O)c1cc(-c2cnn3cc(-c4ccc(OCCN5CCCCC5)cc4)cnc23)cs1)C(F)(F)F`, the figures for the fold change (FC) in [8], in [9] and in [10] were 0.07, 0 and 0.09, respectively.
